# The list is not random: actives were taken first. Their share in the collection is about 1.8%.
# Rev-RRE block: HIV-1 Rev-RRE binding inhibitors, primary screen, biochemical, FRET, protein-RNA interaction. P05866. Rev peptide-RRE RNA binding. inhibition, % at 8 µM. 97,000 tested, 0.79% active;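 active means inhibition above the screen-wide mean plus 3 SD, cut at about 35% in these data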;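 further: 0% = median DMSO wells and 100% = median Neomycin B control wells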
#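 Test system – labelled RRE RNA duplex and labelled Rev peptide · Reagent – labelled Rev peptide · Doses – one concentration, 8 µM nominal · Incubation – 5 + 15 min at 25 °C · Signal – FRET fluorescence readout · Read-out basis – % inhibition of FRET ratio versus controls · Control set – DMSO wells as 0% and neomycin B wells as 100% inhibition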
# FAK inh: FAK kinase inhibitors, primary screen, biochemical; AID 727, 2007; 97,000 tested, 0.84% active; inhibition, %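 (tested at 7 µM)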; biochemical FAK kinase activity assay;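 further: 0% = DMSO and 100% = reference compound high control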
# PTPN22 act: LYP phosphatase activators, primary screen, biochemical, DiFMUP fluorescence, 2 µM | AID 697, 2007 | activation, % at 2 µM | Tyrosine-protein phosphatase non-receptor type 22 (Homo sapiens), Q9Y2R2 | recombinant LYP; 0 = plate median, 100 = signal doubled | 96,000 tested, 0.11% active;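 active means activation at 2 µM above a set limit, the mean plus 5 SD, cut at about 37% in these data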
# PTPN22 inh 2: PTPN22 phosphatase inhibitors, primary screen, biochemical, DiFMUP fluorescence, 2 µM; recombinant LYP catalytic domain; inhibition, % at 2 µM; AID 640, 2007; 96,000 tested, 0.21% active;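 active means inhibition at 2 µM at or above a set limit, the screen mean plus 3 SD, cut at about 24% in these data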;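 further: 0% = DMSO with enzyme and 100% = enzyme fully blocked by orthovanadate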
# FAK inh conf: FAK kinase inhibitors, retest, confirmation, biochemical; FAK kinase biochemical inhibition assay; 750 tested, 28% active; shares compounds with FAK inh; AID 794, 2007; inhibition, % at 7 µM
# * = called active by the depositor; / = not tested or not shown. Unless noted, no stated cut-off is given here; in the data, active means inhibition above about 19%; inactive means the rest.
SMILES,Rev-RRE block,FAK inh,PTPN22 act,PTPN22 inh 2,FAK inh conf
Cc1cccc(-n2c(SCC(=O)N3CCCC3)nc3n[nH]c(C)c3c2=N)c1,3,9,2,-4,/
OC(COc1ccc(C2C=CCC2)cc1)CN1CCCCC1 (centres undefined),2,22*,-13,10,8
O=C(Nc1nnc(CCS(=O)(=O)c2ccc(Br)cc2)s1)c1ccc([N+](=O)[O-])cc1,8,-1,-15,18,/
COc1ccc(/C=N/NC(=O)Nc2cccc3nsnc23)c(OC)c1,-1,26*,-2,0,3
O=C(Nc1ccccc1C(=O)NCc1ccc(Cl)cc1)c1ccco1,12,27*,-4,-1,2
O/N=C/c1cc(Br)ccc1OCc1cccc(F)c1,14,20*,2,4,6
CC1(C)CC(=O)C2=C(C1)N(Cc1ccco1)C(=O)C2(NC(=O)c1cccnc1)C(F)(F)F (centres undefined),5,1,4,-4,/
O=c1[nH]c2ccccc2cc1-c1noc(-c2cccnc2)n1,9,7,-8,7,/
CC(C)(C)n1nnnc1CN1CCN(C(c2ccccc2)c2ccccc2)CC1,-2,-1,6,-6,/
CCCCC(=O)Nc1sc2c(c1C(N)=O)CCC2,3,20*,-4,0,12
CC(Sc1nnc(Cc2cccs2)n1C1CCCCC1)C(N)=O (centres undefined),4,26*,11,-8,-1
Cc1cc(NC(=O)CSc2c3c(nc4ccccc24)CCC3)no1,-3,27*,-4,3,9
O=C(c1ccccc1)c1ccc2ccccc2n1,2,1,-3,2,/
Cc1ccc2c(c1)CCCN2C(=O)c1cc2ccccc2oc1=O,4,0,-14,14,/
